Test results taken from ChEMBL document CHEMBL4396885, “Thioether-based 2-aminobenzamide derivatives: Novel HDAC inhibitors with potent in vitro and in vivo antitumor activity” (Eur J Med Chem, 2019).

What was measured:
A549 [1] = assay: Cell cycle arrest in human A549 cells assessed as accumulation of cells at G2/M phase at 0.5 uM after 48 hrs by propidium iodide staining-based flow cytometry (reference value: 13.62%); format: functional
A549 [2] = assay: Induction of apoptosis in human A549 cells after 48 hrs by Annexin V-FITC/propidium iodide staining based flow cytometry; format: functional, cell-based
In short: (§1)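 A549 seeded 4×10⁶ cells/well, dosed after 12 h with compound at various concentrations, harvested after 48 h. Resuspended in annexin-binding buffer, stained with Annexin V-FITC and propidium iodide for 15 min in the dark, analysed by flow cytometry; means of three separate experiments.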

[3] = target: Histone deacetylase 3/NCoR1 (Homo sapiens, UniProt O15379); assay: Inhibition of recombinant human HDAC3/NCOR1 assessed as decrease in deacetylation of FLUOR DE LYS SIRT1 substrate preincubated for 10 mins followed by substrate addition and measured after 30 mins by fluorescence based assay; format: protein-complex assay
A549 [4] = assay: Cell cycle arrest in human A549 cells assessed as accumulation of cells at G0/G1 phase at 2 uM after 48 hrs by propidium iodide staining-based flow cytometry (reference value: 73.35%); format: functional
[5] = AUC (0 to infinity) in ICR mouse at 4 mg/kg, iv after 0.08 to 24 hrs by LC-MS/MS analysis; format: ADME, organism-based; design: dose 4 mg/kg, time infinity, route intravenous; conditions: in vivo
In short: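 Male ICR mice (29.7~37.4 g), single iv dose 4 mg/kg in DMSO:40% SBE-β-CD 20:80 (v/v). Retro-orbital blood at 0.08–24 h into EDTA-K2 tubes; plasma protein-precipitated with acetonitrile containing internal standards, analysed by LC-MS/MS; n=3 per time point; noncompartmental analysis.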

A549 [6] = assay: Induction of apoptosis in human A549 cells assessed as late apoptotic cells at 0.5 uM after 48 hrs by Annexin V-FITC/propidium iodide staining based flow cytometry (reference value: 0.637%); format: functional; in short: as §1
HeLa [7] = assay: Antiproliferative activity against human HeLa cells assessed as decrease in cell viability after 72 hrs by CCK-8 assay; format: functional, cell-based
In short: (§2)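 Cells grown to 70–85% confluence (A375, A549, HCT116 in RPMI1640; HeLa, SMMC7721 in DMEM; 10% FBS, 37 °C, 5% CO2), seeded 4000/well, dosed after 12 h across a concentration range, incubated 72 h, then CCK-8 for 1 h; absorbance at 450 nm. IC50 as mean ± SD of three separate experiments.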

A549 [8] = assay: Induction of apoptosis in human A549 cells assessed as viable cells at 0.5 uM after 48 hrs by Annexin V-FITC/propidium iodide staining based flow cytometry (reference value: 98%); format: functional; conditions: A549, 48 h, read-out: Activity; in short: as §1
A549 [9] = assay: Induction of apoptosis in human A549 cells assessed as viable cells at 1 uM after 48 hrs by Annexin V-FITC/propidium iodide staining based flow cytometry (reference value: 98%); format: functional; conditions: A549, 48 h, read-out: Activity; in short: as §1
HeLa [10] = assay: Antiproliferative activity against human HeLa cells assessed as growth inhibition at 8 uM after 72 hrs by CCK-8 assay relative to control; format: functional; conditions: read-out: GI
A-375 = assay: Antiproliferative activity against human A375 cells assessed as decrease in cell viability after 72 hrs by CCK-8 assay; format: functional, cell-based; conditions: A-375, 72 h; in short: as §2
A549 [11] = assay: Induction of apoptosis in human A549 cells assessed as late apoptotic cells at 1 uM after 48 hrs by Annexin V-FITC/propidium iodide staining based flow cytometry (reference value: 0.637%); format: functional; in short: as §1

Sequence of Histone deacetylase 3/NCoR1 (O15379 whole entry): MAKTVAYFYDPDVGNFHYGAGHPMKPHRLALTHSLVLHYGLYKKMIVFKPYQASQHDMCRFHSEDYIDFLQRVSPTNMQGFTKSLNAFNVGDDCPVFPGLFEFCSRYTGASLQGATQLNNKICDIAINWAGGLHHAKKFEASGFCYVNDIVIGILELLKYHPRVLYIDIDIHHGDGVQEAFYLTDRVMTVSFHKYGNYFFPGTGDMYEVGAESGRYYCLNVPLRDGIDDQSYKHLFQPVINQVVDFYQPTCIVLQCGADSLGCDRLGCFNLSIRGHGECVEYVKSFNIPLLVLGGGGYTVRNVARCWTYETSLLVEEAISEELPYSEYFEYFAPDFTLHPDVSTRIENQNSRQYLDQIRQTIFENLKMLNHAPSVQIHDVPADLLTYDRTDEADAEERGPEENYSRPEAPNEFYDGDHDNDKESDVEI
Sequence of Histone deacetylase 3/NCoR1 (O75376 whole entry, further chain): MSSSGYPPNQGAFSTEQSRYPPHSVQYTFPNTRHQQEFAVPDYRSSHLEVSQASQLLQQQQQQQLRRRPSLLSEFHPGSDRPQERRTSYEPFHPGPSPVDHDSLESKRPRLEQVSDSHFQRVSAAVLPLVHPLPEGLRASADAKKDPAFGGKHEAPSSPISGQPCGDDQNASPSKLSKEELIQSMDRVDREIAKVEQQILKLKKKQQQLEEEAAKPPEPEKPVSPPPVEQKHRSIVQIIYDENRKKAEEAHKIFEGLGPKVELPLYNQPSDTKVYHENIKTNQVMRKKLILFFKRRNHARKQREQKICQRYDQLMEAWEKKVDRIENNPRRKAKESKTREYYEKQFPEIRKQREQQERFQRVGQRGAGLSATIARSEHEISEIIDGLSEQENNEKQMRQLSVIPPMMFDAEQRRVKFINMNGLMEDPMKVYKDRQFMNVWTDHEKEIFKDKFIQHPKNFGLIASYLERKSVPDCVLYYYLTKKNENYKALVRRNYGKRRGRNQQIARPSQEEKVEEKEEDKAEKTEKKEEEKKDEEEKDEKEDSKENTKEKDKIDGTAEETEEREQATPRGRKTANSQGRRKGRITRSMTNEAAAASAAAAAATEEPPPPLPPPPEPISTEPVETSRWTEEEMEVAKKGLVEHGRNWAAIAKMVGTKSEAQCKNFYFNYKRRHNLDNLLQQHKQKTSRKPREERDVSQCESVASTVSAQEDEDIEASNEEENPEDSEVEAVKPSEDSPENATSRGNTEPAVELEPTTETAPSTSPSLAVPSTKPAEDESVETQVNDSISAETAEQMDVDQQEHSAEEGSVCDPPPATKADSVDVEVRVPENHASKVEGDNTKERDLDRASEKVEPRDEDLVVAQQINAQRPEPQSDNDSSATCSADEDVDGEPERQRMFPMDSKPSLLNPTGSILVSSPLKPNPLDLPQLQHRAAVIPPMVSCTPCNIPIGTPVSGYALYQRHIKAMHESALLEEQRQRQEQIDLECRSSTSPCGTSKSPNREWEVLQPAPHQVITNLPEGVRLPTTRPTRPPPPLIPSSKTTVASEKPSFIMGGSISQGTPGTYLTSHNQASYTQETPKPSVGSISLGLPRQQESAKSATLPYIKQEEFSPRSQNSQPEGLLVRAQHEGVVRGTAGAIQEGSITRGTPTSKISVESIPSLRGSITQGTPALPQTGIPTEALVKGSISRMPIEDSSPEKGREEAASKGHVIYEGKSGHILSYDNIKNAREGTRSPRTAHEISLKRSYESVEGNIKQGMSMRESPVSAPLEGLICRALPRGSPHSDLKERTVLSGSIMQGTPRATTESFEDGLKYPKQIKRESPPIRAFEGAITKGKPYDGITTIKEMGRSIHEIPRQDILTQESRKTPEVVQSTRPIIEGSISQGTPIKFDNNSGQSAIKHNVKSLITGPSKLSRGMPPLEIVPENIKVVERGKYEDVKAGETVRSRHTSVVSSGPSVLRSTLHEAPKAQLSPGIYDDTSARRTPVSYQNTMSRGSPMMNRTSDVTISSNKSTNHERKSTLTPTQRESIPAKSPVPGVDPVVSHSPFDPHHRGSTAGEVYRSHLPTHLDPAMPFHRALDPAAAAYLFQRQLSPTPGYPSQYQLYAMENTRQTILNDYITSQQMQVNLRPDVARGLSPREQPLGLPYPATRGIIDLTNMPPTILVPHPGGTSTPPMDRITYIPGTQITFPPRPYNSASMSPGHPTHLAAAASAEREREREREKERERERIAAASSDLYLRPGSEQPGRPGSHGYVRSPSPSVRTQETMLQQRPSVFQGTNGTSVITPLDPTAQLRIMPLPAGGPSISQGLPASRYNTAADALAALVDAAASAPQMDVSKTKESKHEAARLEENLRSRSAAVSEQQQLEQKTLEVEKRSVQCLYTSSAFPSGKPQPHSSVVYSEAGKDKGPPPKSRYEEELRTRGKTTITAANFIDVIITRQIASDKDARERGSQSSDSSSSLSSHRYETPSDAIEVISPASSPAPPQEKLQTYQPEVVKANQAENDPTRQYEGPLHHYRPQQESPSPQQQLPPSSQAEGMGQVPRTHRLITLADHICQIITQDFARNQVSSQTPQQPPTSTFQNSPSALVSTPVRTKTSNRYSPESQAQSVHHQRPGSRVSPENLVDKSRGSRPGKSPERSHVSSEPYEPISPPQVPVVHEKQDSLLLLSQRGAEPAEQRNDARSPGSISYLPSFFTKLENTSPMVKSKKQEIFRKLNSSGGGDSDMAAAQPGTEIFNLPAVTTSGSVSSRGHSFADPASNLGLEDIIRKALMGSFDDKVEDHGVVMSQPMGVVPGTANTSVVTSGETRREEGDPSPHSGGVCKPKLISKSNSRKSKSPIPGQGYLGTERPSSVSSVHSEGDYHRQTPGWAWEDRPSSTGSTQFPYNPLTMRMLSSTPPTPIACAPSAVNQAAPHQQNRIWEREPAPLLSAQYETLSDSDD

| IC50 [3] [µM] | AUC(0-inf) [5] [ng·h/mL] | IC50 (HeLa [7]) [µM] | IC50 (A-375) [µM] | Compound | Activity (A549 [1]) [%] | Activity (A549 [2]) | Activity (A549 [4]) [%] | Activity (A549 [6]) [%] | viability at 0.5 µM (A549 [8]) [%] | viability at 1 µM (A549 [9]) [%] | inhibition of growth at 8 µM (HeLa [10]) [%] | Activity (A549 [11]) [%] |
| --- | --- | --- | --- | --- | --- | --- | --- | --- | --- | --- | --- | --- |
| 0.215 | 874 | 3.8 | 2.42 | CCc1ccc(SCc2ccc(C(=O)Nc3ccccc3N)cc2)cc1 | 53.55 | Dose-dependent effect | 24 | 7.08 | 80.8 | 70.4 | 71 | 14.6 |
| 0.136 | 740 | 2.39 | 3.01 | COc1ccc(SCc2ccc(C(=O)Nc3ccccc3N)cc2)cc1 | 18.07 | Dose-dependent effect | 39.3 | 15 | 66 | 67.9 | 79.7 | 10.8 |
